Published values pooled from the literature.
Protocols differ between the studies behind these lines.
gag-pol reverse transcriptase: Gag-Pol polyprotein, reverse transcriptase (gag-pol, Human immunodeficiency virus type 1 group M subtype B, UniProt P04585)
gag-pol protease: Gag-Pol polyprotein, protease (gag-pol, Human immunodeficiency virus type 1 group M subtype B, UniProt P04585)

SMILES	target	observed	action	method	quantity	value
C[C@H](Cn1cnc2c(N)ncnc21)OCP(=O)(O)O	gag-pol reverse transcriptase	enzyme activity	inhibitor	–	IC50	950 nM
CC1(C)CC(=O)c2cc3c(C#N)cn(Cc4ccccc4)c3nc2C1	gag-pol reverse transcriptase	enzyme activity	inhibitor	FRET	IC50	> 10000 nM
CC[C@H](C)[C@H]1C(OC(C)(C)C)=CC(=O)N1[C@H]1CCN(C2=CC(=O)N([C@H]3CCN(C4=CC(=O)N[C@H]4CC(C)C)C3)[C@H]2C)C1	gag-pol protease	enzyme activity	inhibitor	fluorescence	IC50	111000 nM
Oc1cc2c(cc1O)C(c1ccccc1)CNCC2 (racemic)	Gag-Pol polyprotein, integrase (gag-pol, Human immunodeficiency virus type 1 group M subtype B, UniProt P04585)	enzyme activity	inhibitor	–	IC50	> 25000 nM
COc1ccc2c(c1)OCCCCCCCCCN(C[C@@H](O)[C@H](Cc1ccccc1)NC(=O)O[C@H]1CO[C@H]3OCC[C@H]31)S2(=O)=O	gag-pol protease	enzyme activity	inhibitor	–	Ki	< 0.7 nM
COc1ccc(S(=O)(=O)N(CC(C)C)C[C@@H](O)[C@H](Cc2ccccc2)NC(=O)OC2CO[C@H]3OCC(F)(F)[C@@H]23)cc1 (stereo partly shown)	gag-pol protease	enzyme activity	inhibitor	–	Ki	0.022 nM
CC(C)[C@H](NC(=O)[C@H](CCCNC(=N)N)NC(=O)[C@H](CO)NC(=O)[C@@H](N)Cc1c[nH]c2ccccc12)C(=O)NCC(=O)N[C@@H](Cc1ccc(O)cc1)C(=O)N[C@@H](Cc1c[nH]c2ccccc12)C(N)=O	gag-pol protease	binding	–	SPR	Kd	44600 nM
COc1ccc(S(=O)(=O)N(CC(C)C)C[C@@H](O)[C@@H]2Cc3ccc(cc3)OCCCC=CCCc3c(O)cccc3C(=O)N2)cc1	gag-pol protease	enzyme activity	inhibitor	–	Ki	10 nM
N#Cc1cn(Cc2ccccc2)c2ncc(Br)cc12	gag-pol reverse transcriptase	enzyme activity	inhibitor	FRET	IC50	> 100000 nM
C=CCCCOc1ccc(C[C@H](NC(=O)c2cccc(O)c2CCC=C)[C@H](O)CN(CC(C)C)S(=O)(=O)c2ccc(OC)cc2)cc1	gag-pol protease	enzyme activity	inhibitor	–	Ki	45 nM
CC(=O)c1cc2c(-c3ccc(N(C)C)cc3)c3c(nc2[nH]1)-c1ccccc1C3=O	gag-pol reverse transcriptase	enzyme activity	inhibitor	FRET	IC50	> 10000 nM
CC(C)CN(C[C@@H](O)[C@H](Cc1ccccc1)NC(=O)O[C@H]1CCO[C@H]2OCC[C@H]21)S(=O)(=O)c1ccc(B(O)O)cc1	gag-pol protease	enzyme activity	inhibitor	–	Ki	0.0021 nM
COc1ccc(S(=O)(=O)N(CC(C)C)C[C@@H](O)[C@@H]2Cc3ccc(cc3)OCC=CCCc3c(O)cccc3C(=O)N2)cc1	gag-pol protease	enzyme activity	inhibitor	–	Ki	0.2 nM
